The values that follow come from ChEMBL document CHEMBL1123363, “(5-Amino-1,3-dimethyl-1H-pyrazol-4-yl)(2-fluorophenyl)methanones . A series of novel potential antipsychotic agents” (J Med Chem, 1986).

The subject of assay [1] is Rattus norvegicus. In words: Compound was tested for its affect on the accumulation of the dopamine metabolite homovanillic acid (HAV) in the rat striatum at 83 mg/kg dose after peroral administration. In kind it is functional. The settings on record: route oral. Summed up:
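Male Long–Evans rats were dosed orally and decapitated 2 h later. Striatal HVA was isolated on Sephadex G-10 and measured spectrofluorometrically, expressed as % control ± SEM.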

Assay [2] deals with Muscarinic acetylcholine receptor. In words: Binding affinity against the Muscarinic acetylcholine receptor using [3H]- QNB. In kind it is protein assay, Rattus norvegicus. The essentials:
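Muscarinic sites in rat brain stem membranes (male Long-Evans, 150–250 g), labelled with [3H]quinuclidinyl benzilate at 0.03 nM final. Oxotremorine at 100 μM final served as the reference displacer. IC50 from four or five concentrations by nonlinear curve fitting.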

Assay [3] deals with Rattus norvegicus. Nature of the assay: Compound was tested for serum prolactin assay method in rats at 10 mg/kg dose after peroral administration. It is filed as functional. Conditions: route oral. Summed up:
(§1)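 Seven-week-old male Sprague–Dawley rats, five per group, were dosed orally and killed by decapitation 1 h later. Serum prolactin from trunk blood was measured by radioimmunoassay with [125I]-PRL and expressed as % of control (mean ± SEM).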

Assay [4] concerns Rattus norvegicus. In words: Inhibition of conditional avoidance in rats after peroral administration. It is filed as functional. The settings on record: po. The essentials:
(§2)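 Fasted male Wistar rats (150–250 g) were trained to jump to a platform at a buzzer to avoid grid shock (1.1 mA/s). After oral dosing they were tested every 20 min for 6 h over 19 trials, 10 rats per dose, each rat used once. Peak effect was the mean of the four consecutive trials with the largest effect, computed from response latency. ED50 read graphically from at least three doses.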

Assay [5] has as its target Serotonin 2 (5-HT2) receptor (Rattus norvegicus, UniProt P30994+P08909+P14842). In words: Binding affinity towards 5-hydroxytryptamine 2 receptor using [3H]- spiroperidol. In kind it is protein assay. The essentials: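 Serotonin-2 sites in rat cerebral cortex membranes (male Long-Evans, 150–250 g) with [3H]spiroperidol at 0.2 nM final. (+)-Butaclamol at 1.0 μM final was the reference. IC50 from four or five concentrations by nonlinear curve fitting.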

The test system of assay [6] is Rattus norvegicus. In words: Compound was tested for serum prolactin assay method in rats at 100 mg/kg dose after peroral administration. It is filed as functional. The settings on record: route oral. The essentials:
as §1

The next assay addresses T1, Adenosine receptor A1 (Rattus norvegicus, UniProt P25099).
T1 sequence (P25099 whole entry): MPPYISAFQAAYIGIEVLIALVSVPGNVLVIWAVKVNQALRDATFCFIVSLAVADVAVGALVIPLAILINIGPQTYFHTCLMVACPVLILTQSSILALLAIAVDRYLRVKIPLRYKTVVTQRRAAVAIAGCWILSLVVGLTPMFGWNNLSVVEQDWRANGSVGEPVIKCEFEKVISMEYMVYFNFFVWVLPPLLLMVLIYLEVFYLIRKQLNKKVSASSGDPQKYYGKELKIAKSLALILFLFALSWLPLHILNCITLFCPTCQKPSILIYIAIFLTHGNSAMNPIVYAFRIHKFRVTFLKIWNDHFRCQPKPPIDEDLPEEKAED
Nature of the assay: Binding affinity towards adenosine A1 receptor using [3H]- CHA. The essentials: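 Adenosine A1 binding in membranes of rat whole brain minus brain stem and cerebellum (male Long-Evans, 150–250 g), using [3H]-CHA at 1.0 nM final. Theophylline at 1 mM final was the reference. IC50 from four or five concentrations by nonlinear fit.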

For a further assay, the system named is Mus musculus. Nature of the assay: Effective dose required for inhibition of locomotion/ataxia in mice administered intraperitoneally. It is filed as functional. The settings on record: ip. The essentials:
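Male Swiss–Webster mice (20–30 g, unfasted), nine per dose in groups of three, dosed ip in 0.2% methocel (dose as parent compound) 1 h before testing. Ataxia was scored first on an inverted screen over 60 s as % of mice falling. […] ED50 from at least three doses.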

Assay [7] addresses T2, Adrenergic receptor alpha-2 (Rattus norvegicus, UniProt P22086+P19328+P22909).
T2 sequence (P22086 whole entry): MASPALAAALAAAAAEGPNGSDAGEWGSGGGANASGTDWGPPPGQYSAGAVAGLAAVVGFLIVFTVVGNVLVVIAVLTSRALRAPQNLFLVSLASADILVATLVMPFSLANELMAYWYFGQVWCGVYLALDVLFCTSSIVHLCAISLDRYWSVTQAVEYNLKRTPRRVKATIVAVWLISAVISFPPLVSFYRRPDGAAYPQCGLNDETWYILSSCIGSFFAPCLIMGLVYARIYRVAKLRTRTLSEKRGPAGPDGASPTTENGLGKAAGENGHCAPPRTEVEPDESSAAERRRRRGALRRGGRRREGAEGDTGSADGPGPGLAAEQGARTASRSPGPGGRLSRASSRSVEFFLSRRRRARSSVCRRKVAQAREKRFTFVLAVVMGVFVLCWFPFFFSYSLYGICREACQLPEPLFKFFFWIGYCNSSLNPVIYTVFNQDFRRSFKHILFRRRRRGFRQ
T2 sequence (P19328 whole entry): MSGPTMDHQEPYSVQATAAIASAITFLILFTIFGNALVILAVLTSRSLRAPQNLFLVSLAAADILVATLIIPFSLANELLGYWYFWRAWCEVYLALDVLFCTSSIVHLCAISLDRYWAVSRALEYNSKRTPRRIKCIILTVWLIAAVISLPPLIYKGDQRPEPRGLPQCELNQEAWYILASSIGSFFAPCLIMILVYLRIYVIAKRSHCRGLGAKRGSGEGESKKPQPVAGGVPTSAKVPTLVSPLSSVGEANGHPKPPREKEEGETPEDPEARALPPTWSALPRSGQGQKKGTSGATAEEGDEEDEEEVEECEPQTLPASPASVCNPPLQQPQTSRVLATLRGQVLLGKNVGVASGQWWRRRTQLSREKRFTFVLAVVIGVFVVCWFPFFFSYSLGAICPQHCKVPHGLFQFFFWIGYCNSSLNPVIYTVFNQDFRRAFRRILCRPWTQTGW
T2 sequence (P22909 whole entry): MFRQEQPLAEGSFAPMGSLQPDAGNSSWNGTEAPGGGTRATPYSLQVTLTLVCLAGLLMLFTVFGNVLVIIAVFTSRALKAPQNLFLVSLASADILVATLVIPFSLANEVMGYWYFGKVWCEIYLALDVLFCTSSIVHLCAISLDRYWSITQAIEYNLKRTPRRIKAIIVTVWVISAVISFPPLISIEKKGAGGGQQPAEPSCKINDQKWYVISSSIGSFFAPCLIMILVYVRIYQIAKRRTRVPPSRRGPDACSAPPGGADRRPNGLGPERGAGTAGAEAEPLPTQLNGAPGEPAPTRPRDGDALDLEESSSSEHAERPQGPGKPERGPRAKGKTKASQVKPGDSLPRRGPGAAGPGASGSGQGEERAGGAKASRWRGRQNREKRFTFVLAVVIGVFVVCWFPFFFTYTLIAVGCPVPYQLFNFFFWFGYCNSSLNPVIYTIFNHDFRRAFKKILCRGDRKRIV
Nature of the assay: Binding affinity against alpha-2 adrenergic receptor in rat brain using [3H]- clonidine.

For the next assay, the system named is Canis familiaris. Nature of the assay: Emesis test in dogs was determined when dose administered per orally. In kind it is functional. Conditions: Canis lupus familiaris, po; read-out: MED. The essentials: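 Fasted dogs (7–12 kg), normally three per dose, were dosed orally and observed hourly for up to 6 h for emesis and other autonomic or behavioural signs. The minimal effective dose was the lowest dose producing emesis in any animal.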

In assay [8] the test system is Rattus norvegicus. In words: Inhibition of conditional avoid in rats after peroral administration. Conditions: po. It is filed as functional. The essentials:
as §2

For the molecule `CCN(CC)CC(=O)Nc1c(C(=O)c2ccccc2F)c(C)nn1C`, the Control in the assay with Rattus norvegicus [1] worked out at 102.1%; in the assay on Rattus norvegicus [3] it was 52.9%; in the assay on Rattus norvegicus [6], 21.8%. For the same molecule, the IC50 (in assay [2]; in assay [5]; on Adenosine receptor A1) was greater than 10 µM each time. Moreover, it took a dose of 18 mg/kg to reach the 50% effect level with Rattus norvegicus [4] (ED50).
`Cc1nn(C)c(N)c1C(=O)c1ccccc1F`: the ED50 with Mus musculus stood at 8 mg/kg. Also, the IC50 (in assay [7]; on Adenosine receptor A1) was greater than 10 µM each time.
As for `Cc1nn(C)c(NC(=O)CNCCCN2CCCCC2C)c1C(=O)c1ccccc1F` (centres undefined), in assay [7], the IC50 was greater than 10 µM. This molecule also had a Control in the assay with Rattus norvegicus [6] of 51%. Further, the minimal effective dose in the assay on Canis familiaris came out at 56 mg/kg. The molecule further returned an ED50 with Rattus norvegicus [8] of 43.5 mg/kg.
